Experimental data reported in ChEMBL document CHEMBL5154683, “A 5-FU Precursor Designed to Evade Anabolic and Catabolic Drug Pathways and Activated by Pd Chemistry In Vitro and In Vivo” (J Med Chem, 2022).
Calls of active or inactive are those of the source. The calls are words filed in the database; no cut-off is given here.

Key:
[1] = Metabolic stability in rat hepatocytes assessed as intrinsic clearance at 3 uM measured per 10^6 cells by LC-MS/MS analysis; type: ADME, cell-based, Hepatocyte; settings: read-out: CLH
Outline: (§1)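 Suspended hepatocytes (0.5 × 10⁶ cells/mL) in Williams E medium with 2 mM L-glutamine and 25 mM HEPES at 37 °C, compound added with 0.25% v/v DMSO after preincubation; aliquots quenched into methanol with internal standard at time points, centrifuged, supernatant analyzed by LC-MS/MS; two control compounds included.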

[2] = Metabolic stability in human hepatocytes assessed as intrinsic clearance at 1 uM measured per 10^6 cells by LC-MS/MS analysis; type: ADME, cell-based, Hepatocyte; settings: read-out: CLH; outline: as §1
[3] = AUC (0 to infinity) in male Wistar Han rat at 10 mg/kg, po administered as single dose measured upto 24 hrs; type: ADME, organism-based; design: time < 24 hrs, dose 10 mg/kg, route po; settings: in vivo
Outline: (§2)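 Male jugular-vein-cannulated Wistar Han rats, 263–319 g, single dose. IV: 1 mg/kg as 2 mL/kg of 0.5 mg/mL in 5% DMSO/95% HPCD (20% w/v), not fasted. PO: 10 mg/kg as 5 mL/kg of 2 mg/mL suspension in 5% DMSO/95% tween 80/HPCD vehicle, fasted overnight. Serial cannula blood sampling 0.083/0.25–24 h (n = 3/route); parent quantified by QToF against calibration curve.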

[4] = Metabolic stability in rat hepatocytes assessed as half life at 3 uM by LC-MS/MS analysis; type: ADME, cell-based, Hepatocyte; outline: as §1
[5] = Apparent permeability across basolateral to apical side in human Caco-2 cells assessed as drug recovery at 10 uM measured after 120 mins by LC-MS/MS analysis; type: ADME, cell-based; settings: read-out: Drug recovery
Outline: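 Caco-2 cells (P40-60) seeded at 1 × 10⁵ cells/cm² on Transwells, used on day 20; rinsed and equilibrated 40 min in HBSS pH 7.4. Compound at 10 μM in HBSS, 1% v/v DMSO, added apically (A–B) or basolaterally (B–A); 120 min at 37 °C, 5% CO₂. Lucifer yellow monitored monolayer integrity; LC-MS/MS with eight-point calibration; recovery from C₀ and both compartments.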

[6] = AUC (0 to t) in male Wistar Han rat at 10 mg/kg, po administered as single dose measured upto 24 hrs; type: ADME, organism-based; design: time < 24 hrs, dose 10 mg/kg, route po; settings: in vivo; outline: as §2
[7] = Cmax in male Wistar Han rat at 1000 mg/kg, po administered as single dose measured upto 24 hrs; type: ADME, organism-based; design: time < 24 hrs, dose 1000 mg/kg, route po; settings: in vivo
Outline: (§3)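 Single oral dose 1000 mg/kg in male and female rats, dosing volume 10 mL/kg (n = 6); animals observed 14 days with clinical checks, functional/neurobehavioral tests and body weight, necropsy on d15; exposure parameters from the toxicokinetic arm of this study.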

[8] = Tmax in male Wistar Han rat at 1000 mg/kg, po administered as single dose measured upto 24 hrs; type: ADME, organism-based; settings: in vivo; outline: as §3
[9] = Prodrug conversion in rat liver S9 fraction assessed as DH5FU metabolite formation at 1.6 mM incubated for 1 hr in presence of NADPH by 19F-NMR based analysis; type: ADME, subcellular; settings: s9, 1 h, 1600 µM
Outline: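 Compound added as 150 mM stock in DMSO-d₆, preincubated 5 min at 37 °C with enzyme mixture, then NADPH added (1 mM) and incubated 1 h at 37 °C, 600 rpm; controls without NADPH and without enzymes. Stopped with EtOAc, dried under N₂, redissolved in DMSO-d₆, DH5FU detected by ¹⁹F NMR vs authentic sample.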

[10] = Toxicity in female Wistar Han rat assessed as change in body weight at 1000 mg/kg, po administered as single dose measured over 14 days; type: organism-based; settings: in vivo, 336 h, time > 14 day
Outline: (§4)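 Single oral dose of 1000 mg/kg at 10 mL/kg to male and female rats (n = 6), then 14 d observation. Morbidity and mortality checked twice daily. Clinical signs recorded predose, twice on dosing day, then daily. FOB on d1, d7 or d14. Body weight on d1, 2, 5, 8, 11 and 14. Gross necropsy on d15.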

[11] = Cmax in female Wistar Han rat at 1000 mg/kg, po administered as single dose measured upto 24 hrs; type: ADME, organism-based; design: time < 24 hrs, dose 1000 mg/kg, route po; settings: in vivo; outline: as §3
HCT-116 [12] = assay: Antiproliferative activity against human HCT-116 cells assessed as increase in cytotoxicity at 1 uM incubated for 5 days in presence of Pd-resin by PrestoBlue dye based assay; type: functional, cell-based; settings: time 5.0 day
[13] = Plasma protein binding in rat at 5 uM; type: ADME, cell-free; settings: read-out: PPB (converted)
Outline: (§5)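 Binding of compound at 5 μM measured in rat and human plasma, with compound recovery determined; n = 3.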

[14] = Tmax in female Wistar Han rat at 1000 mg/kg, po administered as single dose measured upto 24 hrs; type: ADME, organism-based; settings: in vivo; outline: as §3
[15] = Mean residence time in male Wistar Han rat at 1 mg/kg, iv administered as single dose measured upto 24 hrs; type: ADME, organism-based; settings: in vivo; outline: as §2
[16] = AUC (0 to infinity) in female Wistar Han rat at 1000 mg/kg, po administered as single dose measured upto 24 hrs; type: ADME, organism-based; design: time < 24 hrs, dose 1000 mg/kg, route po; settings: in vivo; outline: as §3
HCT-116 [17] = assay: Antiproliferative activity against human HCT-116 cells assessed as reduction in cell viability measured after 5 days by PrestoBlue reagent based assay; type: functional; settings: HCT-116, 120 h
Outline: (§6)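 Cells in 10% FBS, 2 mM L-glutamine media at 37 °C, 5% CO₂ (HCT116 in McCoy's 5A, BxPC-3 in RPMI). Seeded at 3000 (HCT116) or 2500 (BxPC-3) cells/well and grown 48 h. Medium then replaced with drug-containing medium, 0.1% DMSO, for 5 d. PrestoBlue 10% v/v added for 1 h, fluorescence read ex 540/em 590 nm. Normalised to DMSO-only wells; sigmoidal variable-slope fit; n = 3.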

[18] = Metabolic stability in rat hepatocytes assessed as half life at 1 uM by LC-MS/MS analysis; type: ADME, cell-based, Hepatocyte; outline: as §1
[19] = Half life in male Wistar Han rat at 1 mg/kg, iv administered as single dose measured upto 24 hrs; type: ADME, organism-based; settings: in vivo; outline: as §2
[20] = Toxicity in female Wistar Han rat assessed as mortality at 1000 mg/kg, po administered as single dose measured over 14 days; type: organism-based; settings: in vivo, 336 h, time > 14 day; outline: as §4
[21] = Drug metabolism in PBS buffer assessed as dealkylation of parent compound causing metabolite formation at 100 uM in presence of palladium resin; type: ADME
Outline: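 Prodrug (100 μM in PBS, pH 7.4) shaken at 1200 rpm, 37 °C with 1 mg/mL Pd resins (30 μm). Sampled at 10, 20, 40 min, 1, 3, 6, 24 and 48 h; analyzed by reverse-phase UPLC (C18, 60 °C, UV 254 nm), products identified by retention time against authentic standards.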

[22] = Metabolic stability in rat hepatocytes assessed as intrinsic clearance at 1 uM measured per 10^6 cells by LC-MS/MS analysis; type: ADME, cell-based, Hepatocyte; settings: read-out: CLH; outline: as §1
[23] = Plasma protein binding in rat assessed as compound recovery at 5 uM; type: ADME, cell-free; settings: read-out: Drug recovery; outline: as §5
BXPC-3 = assay: Antiproliferative activity against human BxPC-3 cells assessed as reduction in cell viability measured after 5 days by PrestoBlue reagent based assay; type: functional; settings: BXPC-3, 120 h; outline: as §6
[24] = Clearance in male Wistar Han rat at 1 mg/kg, iv administered as single dose measured upto 24 hrs; type: ADME, organism-based; settings: in vivo; outline: as §2
[25] = Metabolic stability in human hepatocytes assessed as half life at 1 uM by LC-MS/MS analysis; type: ADME, cell-based, Hepatocyte; outline: as §1

Structure (SMILES): C#CCOc1ncc(F)c(OCC#C)n1
- hepatocyte CLint at 3 µM [1]: 3.31 µL/min/1e6 cells
- hepatocyte CLint at 1 µM [2]: 4.51 µL/min/1e6 cells
- AUC(0-inf) [3]: 6.19 µg·h/mL
- half-life at 3 µM [4]: 6.97 h
- recovery at 2 h, 10 µM [5]: 73.9%
- AUC(0-t) at 24 h [6]: 6.08 µg·h/mL
- Cmax [7]: 84.7 µg/mL
- Tmax [8]: 1 h
- Drug metabolism [9]: Metabolite_Notdetected
- Activity [10]: Non-Toxic
- Cmax [11]: 83.6 µg/mL
- Activity (HCT-116 [12]): Active
- fraction unbound at 5 µM [13]: 0.161
- Tmax [14]: 4 h
- MRT [15]: 0.569 h
- AUC(0-inf) [16]: 1470 µg·h/mL
- EC50 (HCT-116 [17]): > 100 µM
- half-life at 1 µM [18]: 1.52 h
- half-life [19]: 0.497 h
- Activity [20]: Non-Toxic
- Drug metabolism [21]: Metabolite_Detected
- hepatocyte CLint at 1 µM [22]: 15.3 µL/min/1e6 cells
- recovery at 5 µM [23]: 94.8%
- EC50 (BXPC-3): > 100 µM
- clearance [24]: 52.1 mL/min/kg
- half-life at 1 µM [25]: 5.37 h
